In ChEMBL document CHEMBL2029221, “Acylprolinamides: a new class of peptide deformylase inhibitors with in vivo antibacterial activity” (Bioorg Med Chem Lett, 2012):
In brackets after ≈: the same amount, converted by molar mass.

What was measured:
Staphylococcus aureus = assay: Antibacterial activity against Staphylococcus aureus Oxford by broth microdilution method; format: functional
Procedure, shortened: (§1)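 Broth microdilution following NCCLS document M7-A4. Serial two-fold dilutions from 0.06 to 64 mcg/ml were tested. The MIC was the lowest concentration preventing visible growth, with the endpoint read with the aid of a mirror reader.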

[1] = Metabolic stability of the compound in human blood assessed as compound remaining at 2000 ng/mL after 2 hrs; format: ADME, tissue-based; conditions: read-out: Stability
Procedure, shortened: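 Samples (n = 3) were spiked into fresh human blood at 2000 ng/mL, incubated at 37 °C for 120 min, and reported as % recovered at 2 h.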

[2] = Inhibition of Haemophilus influenzae PDF assessed as formate release from fMAS peptide substrate after 20 mins by formate dehydrogenase coupled assay
Procedure, shortened: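 Coupled assay in which formate released from the fMAS peptide is oxidized by formate dehydrogenase, reducing NAD to NADH, read as the rise in absorbance at 340. Reactions were started by adding PDF and velocities measured for 20 min at 25 °C. Values are the mean of at least 2 runs.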

Enterococcus faecalis = assay: Antibacterial activity against Enterococcus faecalis 7 by broth microdilution method; format: functional; procedure, shortened: as §1
Rhesus monkey = assay: Dose normalized AUC (0 to infinity) in monkey at 5.1 mg/kg, po; format: ADME, organism-based, Macaca mulatta; parameters: dose 5.1 mg/kg, route oral; conditions: in vivo
Procedure, shortened: (§2)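 Single-compound pharmacokinetics with n = 3 per species, given i.v. and p.o. Reported measures are plasma clearance after i.v. dosing, dose-normalized AUC(0–inf) after oral dosing, and oral bioavailability.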

Streptococcus pneumoniae [3] = assay: Antibacterial activity against Streptococcus pneumoniae 1629 infected in rat respiratory tract infection model assessed as reduction in bacterial count at 75 mg/kg, po bid for 4 days relative to control; format: functional
Procedure, shortened: (§3)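 Rat respiratory tract infection models with oral b.i.d. dosing. Efficacy was read as bacterial lung counts (log10 cfu/mL) compared with non-treated controls.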

[4] = Plasma clearance in monkey at 3 mg/kg, iv; format: ADME, organism-based, Macaca mulatta; parameters: dose 3 mg/kg, route intravenous; conditions: rhesus monkey; procedure, shortened: as §2
Streptococcus pneumoniae [5] = assay: Antibacterial activity against Streptococcus pneumoniae 1629 infected in rat respiratory tract infection model assessed as reduction in bacterial count at 150 mg/kg, po bid for 4 days relative to control; format: functional; procedure, shortened: as §3
Peptide deformylase [6] = target: T1, Peptide deformylase (Staphylococcus aureus, UniProt P68826); assay: Inhibition of Staphylococcus aureus PDF assessed as formate release from fMAS peptide substrate after 20 mins by formate dehydrogenase coupled assay
T1 sequence (P68826 whole entry): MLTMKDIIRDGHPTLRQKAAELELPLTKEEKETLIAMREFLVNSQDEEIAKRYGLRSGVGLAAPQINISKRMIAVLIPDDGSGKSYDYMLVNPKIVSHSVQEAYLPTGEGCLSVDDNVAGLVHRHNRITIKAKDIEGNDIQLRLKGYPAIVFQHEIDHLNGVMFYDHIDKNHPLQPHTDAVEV

Haemophilus influenzae [7] = assay: Antibacterial activity against Haemophilus influenzae H128 infected in rat respiratory tract infection model assessed as reduction in bacterial count at 300 mg/kg, po bid for 2 days relative to control; format: functional; procedure, shortened: as §3
[8] = Oral bioavailability in dog at 6.5 mg/kg; format: ADME, organism-based, Canis lupus familiaris; conditions: in vivo; procedure, shortened: as §2
Rattus norvegicus = assay: Dose normalized AUC (0 to infinity) in rat at 27.1 mg/kg, po; format: ADME, organism-based; parameters: dose 27.1 mg/kg, route oral; conditions: in vivo; procedure, shortened: as §2
Streptococcus pneumoniae [9] = assay: Antibacterial activity against Streptococcus pneumoniae 1629 by broth microdilution method; format: functional; procedure, shortened: as §1
[10] = Oral bioavailability in rat at 27.1 mg/kg; format: ADME, organism-based; conditions: in vivo
Procedure, shortened: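 Rat oral bioavailability (n = 3) was estimated from a non-crossover study comparing i.v. and p.o. dosing.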

[11] = Metabolic stability of the compound in rat blood assessed as compound remaining at 2000 ng/mL after 2 hrs; format: ADME, tissue-based; conditions: read-out: Stability
[12] = Plasma clearance in dog at 4.5 mg/kg, iv; format: ADME, organism-based, Canis lupus familiaris; parameters: dose 4.5 mg/kg, route intravenous; procedure, shortened: as §2
[13] = Oral bioavailability in monkey at 5.1 mg/kg; format: ADME, organism-based, Macaca mulatta; conditions: rhesus monkey, in vivo; procedure, shortened: as §2
Moraxella catarrhalis = assay: Antibacterial activity against Moraxella catarrhalis 1502 by broth microdilution method; format: functional; procedure, shortened: as §1
Canis familiaris = assay: Dose normalized AUC (0 to infinity) in dog at 6.5 mg/kg, po; format: ADME, organism-based, Canis lupus familiaris; parameters: dose 6.5 mg/kg, route oral; conditions: in vivo; procedure, shortened: as §2
Haemophilus influenzae [14] = assay: Antibacterial activity against Haemophilus influenzae Q1 by broth microdilution method; format: functional; procedure, shortened: as §1
Peptide deformylase [15] = target: T2, Peptide deformylase (Streptococcus pneumoniae serotype 4 (strain ATCC BAA-334 / TIGR4), UniProt Q9F2F0); assay: Inhibition of Streptococcus pneumoniae PDF assessed as formate release from fMAS peptide substrate after 20 mins by formate dehydrogenase coupled assay
T2 sequence (Q9F2F0 whole entry): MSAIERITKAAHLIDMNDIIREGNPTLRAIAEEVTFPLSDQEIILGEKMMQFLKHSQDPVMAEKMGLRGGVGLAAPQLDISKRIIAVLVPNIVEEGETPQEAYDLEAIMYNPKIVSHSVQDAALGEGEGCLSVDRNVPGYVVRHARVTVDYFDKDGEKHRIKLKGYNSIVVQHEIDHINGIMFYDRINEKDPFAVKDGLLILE

Row | SMILES | MIC (Staphylococcus aureus) [µg/mL] | remaining at 2 h, 2000 ng/mL [1] [%] | IC50 [2] [nM] | MIC (Enterococcus faecalis) [µg/mL] | IC50 (Peptide deformylase [6]) [nM] | MIC (Streptococcus pneumoniae [9]) [µg/mL] | remaining at 2 h, 2000 ng/mL [11] [%] | MIC (Moraxella catarrhalis) [µg/mL] | MIC (Haemophilus influenzae [14]) [µg/mL] | IC50 (Peptide deformylase [15]) [nM] | further results
1 | CCNC(=O)NC(=O)[C@@H]1CCCN1C(=O)[C@H](CC1CCCC1)CN(O)C=O | 0.5 (≈ 1.31 µM) | 111 | 4.9 | 2 (≈ 5.23 µM) | 2 | 0.25 (≈ 0.654 µM) | 58.6 | ≤ 0.06 | 0.5 (≈ 1.31 µM) | 0.44 | AUC/dose (Rhesus monkey): 111.4 ng·h/mL/mg/kg; log10CFU/ml (Streptococcus pneumoniae [3]): 3.86; clearance [4]: 29.4 mL/min/kg; log10CFU/ml (Streptococcus pneumoniae [5]): 3.86; log10CFU/ml (Haemophilus influenzae [7]): 4.21; bioavailability [8]: 100%; AUC/dose (Rattus norvegicus): 43.3 ng·h/mL/mg/kg; bioavailability [10]: 30%; clearance [12]: 36.3 mL/min/kg; bioavailability [13]: 20%; AUC/dose (Canis familiaris): 629.9 ng·h/mL/mg/kg
2 | CC(C)(C)OC(=O)NC(=O)[C@@H]1CCCN1C(=O)[C@H](CC1CCCC1)CN(O)C=O | 1 (≈ 2.43 µM) | 52 | 3.2 | 1 (≈ 2.43 µM) | 3.4 | 0.25 (≈ 0.608 µM) | 27.6 | ≤ 0.06 | 0.25 (≈ 0.608 µM) | 0.52 | –
3 | CC(C)NC(=O)NC(=O)[C@@H]1CCCN1C(=O)[C@H](CC1CCCC1)CN(O)C=O | 1 (≈ 2.52 µM) | 99.7 | 3 | 4 (≈ 10.1 µM) | 1.6 | 1 (≈ 2.52 µM) | – | ≤ 0.06 | 2 (≈ 5.04 µM) | 0.31 | –
4 | O=CN(O)C[C@@H](CC1CCCC1)C(=O)N1CCC[C@H]1C(=O)NC(=O)c1ccccc1 | 1 (≈ 2.41 µM) | – | 3.8 | 1 (≈ 2.41 µM) | – | 0.25 (≈ 0.602 µM) | 27.2 | ≤ 0.06 | 0.5 (≈ 1.2 µM) | – | –
5 | CC(C)(C)C(=O)NC(=O)[C@@H]1CCCN1C(=O)[C@H](CC1CCCC1)CN(O)C=O | 2 (≈ 5.06 µM) | 80.6 | 18 | 4 (≈ 10.1 µM) | 10 | 2 (≈ 5.06 µM) | 29 | ≤ 0.06 | 2 (≈ 5.06 µM) | 1.3 | –

More lines, main results first:

Row | MIC (Staphylococcus aureus) [µg/mL] | remaining at 2 h, 2000 ng/mL [1] [%] | IC50 [2] [nM] | MIC (Enterococcus faecalis) [µg/mL] | IC50 (Peptide deformylase [6]) [nM] | MIC (Streptococcus pneumoniae [9]) [µg/mL] | remaining at 2 h, 2000 ng/mL [11] [%] | MIC (Moraxella catarrhalis) [µg/mL] | MIC (Haemophilus influenzae [14]) [µg/mL] | IC50 (Peptide deformylase [15]) [nM] | SMILES | further results
6 | 0.5 (≈ 1.22 µM) | 31.7 | 5.8 | 1 (≈ 2.44 µM) | 2.4 | 0.25 (≈ 0.611 µM) | 0 | ≤ 0.06 | 0.5 (≈ 1.22 µM) | 0.51 | O=CN(O)C[C@@H](CC1CCCC1)C(=O)N1CCC[C@H]1C(=O)NC(=O)OC1CCC1 | –
7 | 0.25 (≈ 0.629 µM) | 49.6 | 4.7 | 4 (≈ 10.1 µM) | 2 | 0.25 (≈ 0.629 µM) | 0 | ≤ 0.06 | 0.25 (≈ 0.629 µM) | 0.48 | CC(C)OC(=O)NC(=O)[C@@H]1CCCN1C(=O)[C@H](CC1CCCC1)CN(O)C=O | –
8 | 0.5 (≈ 1.18 µM) | 57.5 | 3.1 | 1 (≈ 2.36 µM) | 1.4 | 0.125 (≈ 0.295 µM) | 0 | ≤ 0.06 | 1 (≈ 2.36 µM) | 0.26 | O=CN(O)C[C@@H](CC1CCCC1)C(=O)N1CCC[C@H]1C(=O)NC(=O)OC1CCCC1 | –
9 | 1 (≈ 2.28 µM) | 23 | 3.1 | 2 (≈ 4.55 µM) | 4.4 | 0.25 (≈ 0.569 µM) | 9.5 | ≤ 0.06 | 0.5 (≈ 1.14 µM) | 0.66 | O=CN(O)C[C@@H](CC1CCCC1)C(=O)N1CCC[C@H]1C(=O)NC(=O)OC1CCOCC1 | –
10 | 0.25 (≈ 0.571 µM) | 45.8 | 2.3 | 0.5 (≈ 1.14 µM) | 1.5 | 0.125 (≈ 0.286 µM) | 0.4 | ≤ 0.06 | 1 (≈ 2.29 µM) | 0.3 | O=CN(O)C[C@@H](CC1CCCC1)C(=O)N1CCC[C@H]1C(=O)NC(=O)OC1CCCCC1 | –
